Columns and labels:
[1] = species: Homo sapiens; assay: In vitro inhibitory activity against superoxide production from human neutrophils stimulated with f-MLP; NE indicates no effect; format: functional
In short: (§1)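 Neutrophils isolated from fresh venous blood of healthy adults by dextran sedimentation and Ficoll-paque gradient. Cells diluted in Hepes–Hanks, pH 7.4, then held at 1 × 10^6 cell/mL and preincubated 20 min at 37 °C with or without compound. Cytochalasin B (1 μg/mL final) added 10 min and ferricytochrome c (106 μM final) added 4 min before f-MLP stimulation. Reaction stopped with 1 mM N-ethylmaleimide, cells spun down, superoxide read as SOD-inhibitable absorbance at 550 nm.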

[2] = species: Homo sapiens; assay: In vitro inhibitory activity against superoxide production from human neutrophils stimulated with f-MLP; format: functional; in short: as §1
[3] = Solubility was measured by shaking with water and 1 equiv of NaOH; format: physicochemical; conditions: water with 1 equiv of NaOH
In short: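 Solubility: compound shaken with water plus 1 equiv NaOH; dissolved amount quantified by HPLC.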

[4] = species: Homo sapiens; assay: In vitro inhibitory activity against superoxide production from human neutrophils stimulated with f-MLP; No effect; format: functional; in short: as §1
[5] = Solubility was measured by shaking with water; format: physicochemical
In short: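 Aqueous solubility: compound shaken with water; dissolved amount quantified by HPLC.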

[6] = species: Homo sapiens; assay: In vitro inhibitory activity against superoxide production from human neutrophils stimulated with f-MLP; NE= No effect; format: functional; in short: as §1
[7] = species: Homo sapiens; assay: In vitro inhibitory activity against superoxide production from human neutrophils stimulated with f-MLP; act.= activation of superoxide production; format: functional; in short: as §1

| SMILES | IC50 [2] [nM] | other results |
| --- | --- | --- |
| CCCOc1ccc(-c2nc(-c3ccc4c(c3)CCC(=O)N4)cs2)cc1OCCC | – | IC50 [1]: Not Active |
| COc1ccc(-c2nc(-c3ccc4c(c3)CCC(=O)N4)co2)cc1OC | > 10000 | – |
| COc1ccc(-c2nc(-c3ccc4c(c3)CCC(=O)N4)cs2)cc1 | 9000 | – |
| CCOc1ccc(-c2nc(-c3cccc(C(=O)O)n3)cs2)cc1OCC [TETOMILAST] | 70 | solubility [3]: 21 mg/mL |
| Cc1ccc(-c2nc(-c3ccc4c(c3)CCC(=O)N4)cs2)cc1C | – | IC50 [1]: Not Active |
| COc1cc(-c2nc(-c3ccc4c(c3)CCC(=O)N4)cs2)ccc1[S+](C)[O-] (stereo not given) | 800 | – |
| CCOc1ccc(-c2nc(-c3cccc(C(=O)O)c3)cs2)cc1OCC | 5 | solubility [3]: 23 mg/mL |
| O=C1CCc2cc(-c3csc(-c4ccc5c(c4)OCCO5)n3)ccc2N1 | – | IC50 [1]: Not Active |
| CCOc1cc(-c2nc(-c3ccc4c(c3)CCC(=O)N4)cs2)ccc1OC | 90 | – |
| COc1ccc(-c2nc(-c3ccc4c(c3)CCC(=O)N4)cs2)cc1OC | 300 | – |
| COc1ccc(Cc2nc(-c3ccc4c(c3)CCC(=O)N4)cs2)cc1OC | 10000 | – |
| CC(=O)Oc1ccc(-c2nc(-c3ccc4c(c3)CCC(=O)N4)cs2)cc1OC(C)=O | – | IC50 [4]: Not Active |
| COc1ccc(/C=C/c2nc(-c3ccc4c(c3)CCC(=O)N4)cs2)cc1OC | 2800 | – |
| CCCCOc1cc(-c2nc(-c3ccc4c(c3)CCC(=O)N4)cs2)ccc1OC | 300 | – |
| COc1cc(-c2nc(-c3ccc4c(c3)CCC(=O)N4)cs2)ccc1S(C)(=O)=O | – | IC50 [1]: Not Active |
| O=C1CCc2cc(-c3csc(-c4ccccc4)n3)ccc2N1 | > 10000 | – |
| O=C1CCc2cc(-c3csc(-c4ccc(Cl)cc4)n3)ccc2N1 | – | IC50 [1]: Not Active |
| O=C1CCc2cc(-c3csc(-c4ccc([N+](=O)[O-])cc4)n3)ccc2N1 | – | IC50 [1]: Not Active |
| CCCCOc1ccc(-c2nc(-c3ccc4c(c3)CCC(=O)N4)cs2)cc1OC | – | IC50 [1]: Not Active |
| Nc1ccc(-c2csc(-c3cccnc3)n2)cc1 | 3000 | – |
| COc1ccc(-c2nc(-c3ccc4c(c3)CCC(=O)N4)c[nH]2)cc1OC | > 10000 | – |
| COc1cc(OC)cc(-c2nc(-c3ccc4c(c3)CCC(=O)N4)cs2)c1 | – | IC50 [1]: Not Active |

| SMILES | IC50 [2] [nM] | other results |
| --- | --- | --- |
| c1ccc(-c2csc(-c3cccnc3)n2)cc1 | 1000 | – |
| CCCCOc1ccc(-c2nc(-c3ccc4c(c3)CCC(=O)N4)cs2)cc1OCCCC | – | IC50 [1]: Not Active |
| CCCOc1cc(-c2nc(-c3ccc4c(c3)CCC(=O)N4)cs2)ccc1OC | 90 | – |
| CCOc1ccc(-c2nc(-c3ccc(C(=O)O)cc3)cs2)cc1OCC | 200 | solubility [3]: 23 mg/mL |
| c1cncc(-c2csc(-c3cccnc3)n2)c1 | 1000 | – |
| COc1ccc(C(=O)c2nc(-c3ccc4c(c3)CCC(=O)N4)cs2)cc1OC | 1000 | – |
| O=C1CCc2cc(-c3csc(-c4cccnc4)n3)ccc2N1 | 1000 | – |
| CCOc1ccc(-c2nc(-c3cc(OC(C)=O)cc(OC(C)=O)c3)cs2)cc1OCC | 1 | solubility thermodynamic [5]: < 0.001 mg/mL |
| COc1ccc(-c2nc(-c3ccc4c(c3)CCC(=O)N4)cs2)c(OC)c1 | 3000 | – |
| CCCCCCCCCCOc1ccc(-c2nc(-c3ccc4c(c3)CCC(=O)N4)cs2)cc1OCCCCCCCCCC | – | IC50 [6]: Not Active |
| CCCOc1ccc(-c2nc(-c3ccc4c(c3)CCC(=O)N4)cs2)cc1OC | – | IC50 [1]: Not Active |
| CCOc1ccc(-c2nc(-c3ccc4c(c3)CCC(=O)N4)cs2)cc1OCC | 80 | – |
| CCOc1ccc(-c2nc(-c3ccc(C(=O)O)o3)cs2)cc1OCC | 20 | solubility [3]: 23 mg/mL |
| COc1cc(-c2nc(-c3ccc4c(c3)CCC(=O)N4)cs2)ccc1SC | 400 | – |
| O=C1CCc2cc(-c3csc(-c4ccc(C(=O)O)cc4)n3)ccc2N1 | – | IC50 [1]: Not Active |
| O=C1CCc2cc(-c3csc(-c4ccc(O)c(O)c4)n3)ccc2N1 | 1000 | – |
| CCOc1ccc(-c2nc(-c3ccc(C(=O)O)s3)cs2)cc1OCC | 80 | solubility [3]: 23 mg/mL |
| CCOc1ccc(-c2nc(-c3ccc4c(c3)CCC(=O)N4)cs2)cc1OC | 600 | – |
| CCOc1ccc(-c2nc(-c3ccccc3C(=O)O)cs2)cc1OCC | > 10000 | solubility [3]: 21 mg/mL |
| COc1cccc(-c2nc(-c3ccc4c(c3)CCC(=O)N4)cs2)c1OC | – | IC50 [7]: Active |
| COc1ccc(C(O)c2nc(-c3ccc4c(c3)CCC(=O)N4)cs2)cc1OC (stereo not given) | – | IC50 [1]: Not Active |
